Assay results taken from the RNAGym collection of RNA variant scans (doi:10.1126/science.aae0568).
Fewer inactive variants are shown than the library holds.

B1: tRNA (parent)
chain: GUUCCGUUGGCGUAAUGGUAACGCGUCUCCCUCCUAAGGAGAAGACUGCGGGUUCGAGUCCCGUACGGAACG

Variants of: B1
Experiment: yeast fitness relative to wild type (ratio to wild type); higher = fitter; tRNA-Arg(CCU), competitive growth, 37 C, YPD
In short: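 The tRNA-Arg(CCU) gene variants were made by chemical synthesis with a 3% per-site mutation rate at 69 sites and inserted at the native genomic locus of Saccharomyces cerevisiae. After pooling, the strains were competed in YPD at 37°C for 24 hours in six parallel replicates. Gene amplicons from the start population and each end population were read by 100-nucleotide paired-end sequencing, and Darwinian fitness relative to wild type was taken from genotype frequency changes. Genotypes needed ≥ 100 starting reads, and estimates < 0.5 were set to 0.5.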

Variant | yeast fitness
GUUCCGUUGGCGUAAUGGUAACGCGUCUCCCACCUAAGGAGAAGACUGCGGGUUCGAGUCCCGUACGGAGCG [U32A A70G] | 0.841
GUUCCGUUGGCGUAAUGGUAACGCGUCUCCCACCAAAGGAGAAGACUGCGGGUUCGAGUCCCGUACGGAACG [U32A U35A] | 0.619
GUUCCGUUGGCGUAAUGGUAACGCGUCUCCCACCUAAGGAGAAGACUGCGGGUUCGAGUCCCGUGCGGAACG [U32A A65G] | 0.719
GUUCCGUUGGCGUAAUGGUAACGCGUCUCCCACCUAAGGAGAAGACUGUGGGUUCGAGUCCCGUACGGAACG [U32A C49U] | 0.78
GUUCCGUUGGCGUAAUGGUAACGCGUCUCCCACCUAAGGAGAAGACUGAGGGUUCGAGUCCCGUACGGAACG [U32A C49A] | 0.582
GUUCCGUUGGCGUAAUGGUAACGCGUCUCCCACGUAAGGAGAAGACUGCGGGUUCGAGUCCCGUACGAUUCG [U32A C34G G68A A69U A70U] | ≤ 0.5
GUUCCGUUGGCGUAAUGGUAACGCGUCUCCCACCUAAGGAGAGGACUGCGGGAUCGAGUCCCGUACGGAACG [U32A A43G U53A] | ≤ 0.5
GUUCCGUUGGCGUAAUGGUAACGCGUCUCCCACCUAACGAGAAGACUGCGGGUUCGAGUCCCGUACGGAACG [U32A G38C] | 0.652
GUUCCGUUGGCGUAAUGGUAACGCGUCUCCCACCUACGGAGAAGACUGCGGGUUGGAGUCCCGUACGGAACG [U32A A37C C55G] | 0.503
GUUCCGUUGGCGUAAUGGUAACGCGUCUCCCACCUAAGGAGAAGAAUGCGGGAUCGAGUCCCGUACGGAACG [U32A C46A U53A] | ≤ 0.5
GUUCCGUUGGCGUAAUGGUAACGCGUCUCCCACCUAAGGGGAAGACUGCAGGUUCGAGUCGCGUACGGAACG [U32A A40G G50A C61G] | 0.787
GUUCCGUUGGCGUAAUGGUAACGCGUCUCCCACCUAAGGAGAAGACUGCGGGUUAGAGUCCCGUACGGAACG [U32A C55A] | 0.572
GUUCCGUUGGCGUAAUGGUAACGCGUCUCCCACCUAAGGAGAAGACUGCGGAUUCGAGUCCCGUACGGAACG [U32A G52A] | ≤ 0.5
GUUCCGUUGGCGUAAUGGUAACGCGUCUCCCAACUAAGGAGAUGACUGCGGGUUUGAGUCCCGUACGGAACG [U32A C33A A43U C55U] | ≤ 0.5
GUUCCGUUGGCGUAAUGGUAACGCGUCUCCCACCUAAGGAGUAGACUGCGGGUUCGAGUCGUGUACGGAACG [U32A A42U C61G C62U] | 0.661
GUUCCGUUGGCGUAAUGGUAACGCGUCUCCCACCUAAAGAGAAGACUGCGGGUUCGUGUCCCGUACGGAACG [U32A G38A A57U] | 0.557
GUUCCGUUGGCGUAAUGGUAACGCGUCUCCCACCAAAGGAGUAGACUGCGGGUUCGAGUCCCGUACGGAACG [U32A U35A A42U] | ≤ 0.5
GUUCCGUUGGCGUAAUGGUAACGCGUCUCCCAGCUAAGGAGAAGAUUGCGGGUUCGAGUCCCGUACGGAACG [U32A C33G C46U] | ≤ 0.5
GUUCCGUUGGCGUAAUGGUAACGCGUCUCCCAUCUAAGGCGAAGACUGCGGGUUCGAGUCCCGUACGGAACG [U32A C33U A40C] | 0.661

Variant | yeast fitness
GUUCCGUUGGCGUAAUGGUAACGCGUCUCCCACCUAAGGAGAAGACUGCAGGUUCGAGUCCCGUACGGUACG [U32A G50A A69U] | 0.527
GUUCCGUUGGCGUAAUGGUAACGCGUCUCCCAACUAAGGAGAUGACUGCGGGUUCGAGUCCUGUACGGAACG [U32A C33A A43U C62U] | ≤ 0.5
GUUCCGUUGGCGUAAUGGUAACGCGUCUCCCACCUAAGGAGAAGACUGCGGGUUCCAGUCCCGUACGGUACG [U32A G56C A69U] | 0.53
GUUCCGUUGGCGUAAUGGUAACGCGUCUCCCACCUAAGGAGAAGACUGCGGGUUCGAAUCCCGUACGGAACG [U32A G58A] | 0.781
GUUCCGUUGGCGUAAUGGUAACGCGUCUCCCACCUAAGGAGAAGACUGCGGGUUCGAGUCGCGUACGCAACG [U32A C61G G68C] | 0.601
GUUCCGUUGGCGUAAUGGUAACGCGUCUCCCACCUAAGGAGACGACUGAGGGUUCGAGUCCCGUACGGAACG [U32A A43C C49A] | 0.542
GUUCCGUUGGCGUAAUGGUAACGCGUCUCCCACCUAAGGACAAGACUGGGGGUUUGAGUCCCGUACGGAACG [U32A G41C C49G C55U] | ≤ 0.5
GUUCCGUUGGCGUAAUGGUAACGCGUCUCCCACCUAAGGAGAAGACUGCGGGUUCGAAUCCCGUACGGACCG [U32A G58A A70C] | 0.513
GUUCCGUUGGCGUAAUGGUAACGCGUCUCCCAGCUAAGGAGAAGACUGCGGGUUCGAGUCCCGUAUGGUACG [U32A C33G C66U A69U] | ≤ 0.5
GUUCCGUUGGCGUAAUGGUAACGCGUCUCCCACCUGAGCAGAAGACUGCGGGUUCGAGUCCUGUACGGAACG [U32A A36G G39C C62U] | ≤ 0.5
GUUCCGUUGGCGUAAUGGUAACGCGUCUCCCACCUAAGGAGAAGACUGCGGGUUCGAGUCCCGUAUGGAACG [U32A C66U] | 0.834
GUUCCGUUGGCGUAAUGGUAACGCGUCUCCCACCUAAGGAGAAGCCUACGGGUUCGAGUCCCGUACGGAACG [U32A A45C G48A] | 0.509
GUUCCGUUGGCGUAAUGGUAACGCGUCUCCCACCUAGGGAGAAGACUACGGGUUCGAGUGCCGUACGAAACG [U32A A37G G48A C60G G68A] | ≤ 0.5
GUUCCGUUGGCGUAAUGGUAACGCGUCUCCCACCUAAGGAGGAGACUGCGGGUUCGAGUCCCGUACGGAACG [U32A A42G] | 0.655
GUUCCGUUGGCGUAAUGGUAACGCGUCUCCCACCUAAGGAGAAGUCUGCGGGUGCGAGUCCCGUACGGAACG [U32A A45U U54G] | ≤ 0.5
GUUCCGUUGGCGUAAUGGUAACGCGUCUCCCACGUAAGGAGAAGACUGCGGGUUCGAGUCCCGUACGGAACG [U32A C34G] | ≤ 0.5
GUUCCGUUGGCGUAAUGGUAACGCGUCUCCCACCUAAGGAGAAGACUGCGGGUUCGAGUCCCGUACCGAACG [U32A G67C] | 0.732
GUUCCGUUGGCGUAAUGGUAACGCGUCUCCCACCUAAGGAGAUGACUGCGGGUUCGAGUCCCGUACGGAACG [U32A A43U] | 0.879
GUUCCGUUGGCGUAAUGGUAACGCGUCUCCCACCUAAGGAGAGGACUGCGGGUUCGAGUCCCGUACGGAACG [U32A A43G] | 0.666
